Screening data as filed in PubChem BioAssay.
TAAR1 ag: human TAAR1 agonism | Q96RJ0 | CHO RD-HGA16 TAAR1, Fluo-8 calcium fluorescence; vehicle wells 0%, saturating PEA agonist 100% | activation, % at 3 µM | 360,000 tested, 0.99% active;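 active = activation above the mean activation of all test compounds in the run plus 3 SD, cut at about 38% in these data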
Target sequence (Q96RJ0 whole entry, looked up): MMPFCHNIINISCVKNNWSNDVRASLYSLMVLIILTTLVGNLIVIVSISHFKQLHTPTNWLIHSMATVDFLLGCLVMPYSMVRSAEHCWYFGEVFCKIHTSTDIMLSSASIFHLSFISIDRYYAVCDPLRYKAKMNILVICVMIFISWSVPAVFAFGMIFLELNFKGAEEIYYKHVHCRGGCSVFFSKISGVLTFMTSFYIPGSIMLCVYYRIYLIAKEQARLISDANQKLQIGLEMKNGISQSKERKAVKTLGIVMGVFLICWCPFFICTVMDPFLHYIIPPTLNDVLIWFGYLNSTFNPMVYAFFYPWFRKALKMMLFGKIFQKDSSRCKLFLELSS
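Test system: RD-HGA16 (CHO) cells co-expressing Gα16 and hTAAR1 | Doses: Single dose, 3 µM | Schedule: 17-24 h seeding, 75 min 37 °C dye, 30 min RT | Evaluation: % activation from peak over basal fluorescence ratio, DMSO-to-PEA scaled | Technique: Kinetic Fluo-8 calcium fluorescence | Benchmarks: Low control DMSO, high control PEA (EC100)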
CRFBP-R2 block: blocks CRF-induced signaling of the CRF-BP/CRF-R2 complex | HEK293 CRF-R2/CRF-BP, CRF-induced calcium fluorescence | inhibition, % at 11.8 µM | 350,000 tested, 0.59% active | AID 588475;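 active = inhibition of the ligand-induced calcium signal above about 50% at the single tested concentration, limit read from the data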
TMEM16A act: activators or potentiators of mouse TMEM16A chloride channel; HEK293 TMEM16A/YFP-H148Q/I152L, iodide quench fluorescence; hits give low values; B-score at 10 µM; 340,000 tested, 0.3% active;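 active = fluorescence-ratio B-score plate-corrected deviation score at least 3 library SD below zero, with starting fluorescence score within 5 deviations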;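 note: channel opened by trigger with iodide after compound preincubation; score built on the fluorescence ratio of max minus min over baseline; more negative score means more quench and so TMEM16A activation or potentiation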
CRFBP-R2 agonist: agonists of human CRF-binding protein/CRF-R2 receptor complex; HEK293 CRF-R2/CRF-BP, calcium dye fluorescence (FLIPR); percent of saturating CRF peptide response; activation, % at 13.2 µM; 350,000 tested, 0.46% active; AID 588473;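 active = activation of at least 50%, plus an integration ratio under a set limit after plate pattern correction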
TAAR1 antag: antagonists of human TAAR1; CHO RD-HGA16 TAAR1, Fluo-8 calcium fluorescence, antagonist; inhibition, % at 3 µM; 360,000 tested, 1.5% active; AID 624466;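 active = inhibition above a per-plate cutoff, the mean inhibition of test compounds on that plate plus 3 SD, cut at about 49% in these data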
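Assay system: RD-HGA16 CHO cells with stable hTAAR1 and Gα16 / Reagent: EC80 β-phenethylamine stimulus / Doses: 3 µM, single point / Timing: dye loading 75 min at 37 °C, then 30 min room temperature / Measured by: Fluo-8 intracellular calcium dye fluorescence, real-time kinetic reads / Controls: vehicle wells and EC80 agonist wells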
TMEM16A inh: blocks the mouse calcium-activated chloride channel TMEM16A; Q8BHY3; HEK293 TMEM16A/YFP iodide influx fluorescence, ionomycin; normalized B-score (activity score, 25-100; higher = stronger inhibition) at 10 µM; 310,000 tested, 1.2% active;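 active = ratio plate-corrected score three or more library SD toward inhibition, starting fluorescence score within five deviations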;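 note: score derived from kinetic fluorescence span divided by baseline fluorescence per well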
Numbers stand for hits; - = inactive; . = no result given. An excerpt weighted towards active compounds, which were near 3.9% of everything screened.

SMILES	TAAR1 ag	CRFBP-R2 block	TMEM16A act	CRFBP-R2 agonist	TAAR1 antag	TMEM16A inh
O=c1c2ccccc2nc(/C=C/c2cccc([N+](=O)[O-])c2)n1CCO	-	-	-	-	-	-
CCOC(=O)N1CCN(CC(=O)Nc2ccc([N+](=O)[O-])cc2C(=O)Nc2ccccc2F)CC1	-	-	-	-	56.3	-
Cc1ccc(/C=C2\S/C(=N/S(=O)(=O)c3cccs3)NC2=O)cc1	-	-	-	-	-	25
Cc1cccc(/C=C2/S/C(=N/N=C3\CC4CCC3(C)C4(C)C)NC2=O)c1 (stereo not given)	-	50	-	-	-	-
O=C(NCc1ccc(F)cc1)C(C(=O)NCc1ccc(F)cc1)c1ncc(C(F)(F)F)cc1Cl	-	-	-7.26	-	-	-
O=[N+]([O-])c1ccccc1OCCNCc1ccccc1	-	-	-	-	-	-
Nc1ccccc1Oc1c(F)c(F)c(Oc2ccccc2N)c(F)c1F	-	67.0	-	-	-	-
COc1cccc(/C=N/Nc2snc(SC)c2C#N)c1	42	-	-	-	-	-
C[C@]12CCC(O)CC1CCC1C2CC[C@]2(C)C(c3cc(C(F)(F)F)n[nH]3)CCC12 (stereo not given in full)	-	-	-	54	-	-
COc1ccc(/C=C/C(=O)NC(=S)NN2CCCCC2c2cccnc2)cc1OC (stereo not given)	-	-	-4.63	-	-	-
CCOC(=O)Cc1csc(NC(=S)NC(=O)c2ccc(Cl)cc2)n1	38	-	-	-	-	-
COc1ccccc1-c1ccc(/C=C2\C=CC(=O)O2)o1	-	-	-	119.3	-	-
CN(C)C(=S)NC1CCS(=O)(=O)C1 (stereo not given)	-	-	-	-	-	-
NC(=O)c1nsc(C(=O)N(c2ccccc2)C(C(=O)NC2CCCC2)c2ccc3ncccc3c2)c1N (stereo not given)	-	-	-	-	51.3	-
O=C1S/C(=C/c2ccccc2)C(=O)N1CC(O)Cn1c2ccccc2c2ccccc21 (stereo not given)	-	-	-	-	-	-
COc1cc(OC)cc(C(=O)N2CCN(C(=O)c3cccs3)CC2)c1	-	-	-	-	-	-
CC(C)(C)C(=O)/C=c1\s/c(=C\c2ccc(-c3ccc([N+](=O)[O-])cc3)o2)c(=O)n1CC(=O)NC(N)=O	53	-	-	212	59	-
COc1cc(C)c(C)cc1S(=O)(=O)N1CCCCC1c1cccnc1 (stereo not given)	-	-	-6	-	-	-
CC(=O)c1c(O)cc2c3c1OC(C)(C)C1CCC(C)(CC31)O2 (stereo not given)	-	-	.	-	52.3	.
Cc1cc(N2CCN(C)CC2)nc2ccc(NC(=O)CCC(=O)NCCCOC(C)C)cc12	-	51	-	-	-	-
Cc1sc2nc(CN(Cc3cccs3)C(=O)NC3CCCCC3)[nH]c(=O)c2c1C	-	52.2	-	-	-	-
O=C(CCCC(=O)N1CCN(c2ccc([N+](=O)[O-])cc2)CC1)c1ccccc1	-	-	-	-	-	-
NC(N)=N/N=C/c1ccc(Cl)cc1Cl	-	-	-	-	-	-
COc1ccc(CC(=O)OCC(=O)N2CCc3ccccc32)cc1OC	-	-	-25	-	-	.
CCOc1ccc(N(CC(=O)NC2CCC(C)CC2)S(=O)(=O)c2c(C)noc2C)cc1 (stereo not given)	-	62	-	-	-	-
SMILES	TAAR1 ag	CRFBP-R2 block	TMEM16A act	CRFBP-R2 agonist	TAAR1 antag	TMEM16A inh
Cc1ccc(S(=O)(=O)N[C@H](C(=O)OCC(=O)NC(=O)c2cccn2C)C(C)C)cc1	-	-	-	-	-	.
O=C(NCCc1ccccc1)C(=O)NC1CCCCC1	-	-	-	-	-	-
COC(=O)c1ccc(Sc2ccc(Cl)cc2)c(N)c1	-	73.3	-	-	-	-
CSc1ncc(-c2ccc(Cl)cc2)[nH]1	-	-	-	-	-	-
O=C(CCCN1C(=O)/C(=C/c2ccccc2Cl)SC1=S)NNC(=O)c1cccnc1	-	-	-	-	-	-
COc1cccc(C(C(=O)NCC2CCCO2)N(C(=O)Cn2nnc3ccccc32)c2ccccc2C(C)=O)c1OC (stereo not given)	-	-	-	-	-	-
COc1cccc(OCC(=O)NNC(=S)Nc2ccc(Cl)cc2Cl)c1	-	-	-	-	-	100
CCCCc1ccc(C2C(C#N)=C(N)SC(N)=C2C#N)s1	.	.	.	.	.	100
O=C(Nc1ccc(F)cc1)c1cccc(N2C(=O)C3C4C=CC(C5CC45)C3C2=O)c1 (stereo not given)	-	-	-	-	-	-
CSc1nc(N)nc(SCC(=O)OC(C)C)c1C#N	-	-	-	-	-	-
NC(=Nc1ccc(Cl)cc1)c1ccccc1	43	-	-	-	-	-
CC(=O)c1ccc(Nc2nc(C(N)Cc3ccc(C(F)(F)F)cc3)cs2)cc1 (stereo not given)	52	.	.	.	-	.
S=C(NCCC(c1ccccc1)c1ccccc1)Nc1ccc(Cl)cc1	-	-	-	-	-	100
CCCSc1nc(C)cc(C)c1S(C)(=O)=O	-	-	-	-	-	-
O=C1CCCc2c1cc(C(=O)O)c(=O)n2-c1ccccc1	-	-	-	-	-	-
O=C(CCC(=O)N1CCN(c2ccc(C(F)(F)F)cn2)CC1)c1cccs1	-	-	-	-	-	.
COc1cccc(Nc2nnc(SCC(=O)Nc3sccc3C(N)=O)s2)c1	-	-	-	-	67.6	-
O=C(O)CN1C(=O)/C(=C\c2ccc(OC(=O)c3ccco3)cc2)SC1=S	-	-	-5.87	-	-	-
COc1cc(CN(C2CCCCC2C)S(=O)(=O)c2ccc(S(=O)(=O)NC3CC3)cc2)cc(OC)c1OC (stereo not given)	-	-	-	-	-	-
CC1(c2ccc(OC(F)F)cc2)NC(=O)N(CC(=O)Nc2ccc3[nH]c(=O)[nH]c3c2)C1=O (stereo not given)	-	-	-	-	-	-
Cc1cccc(C)c1-n1nnnc1C(c1ccnc2ccccc12)N(CCN(C)C)Cc1ccccc1 (stereo not given)	-	.	.	.	-	.
O=C1C2CC=C(Cl)CC2C(=O)N1CCCCCCN1C(=O)C2CC=C(Cl)CC2C1=O (stereo not given)	41	-	-	-	-	-
Cc1cc(C(=O)COC(=O)c2ccncc2)c(C)n1CCc1ccc(F)cc1	48.4	-	-	-	-	-
CC(=O)N1CCN(c2ccc(NC(=O)c3ccc(F)cc3)cc2)CC1	-	-	-	-	-	-
Cc1cc(Br)ccc1NC(=O)CNC(=O)Cc1ccc(S(=O)(=O)N2CCOCC2)s1	-	-	-	-	-	-
COCCCNC(=O)CCC(=O)Nc1ccc2nc(N3CCOCC3)cc(C)c2c1	-	-	-	-	-	-
CCC(C(N)=O)N1C(=O)C2C3CCC(C3)C2C1=O (stereo not given)	-	-	.	-	-	.
CC(C)CC(=O)/C=C/n1c(=S)oc2ccccc21	-	-	-	-	-	-
O=C(Nc1cc(S(=O)(=O)N2CCCCC2)ccc1N1CCCCC1)C1CC1	-	103.3	-	-	-	-
CCOc1ccc(C2/C(=C(/O)c3ccc4c(c3)CC(C)O4)C(=O)C(=O)N2CCCn2ccnc2)cc1OCC (stereo not given)	-	-	-	-	-	-
